ChEMBL document CHEMBL1149069, “SB-202742, a novel beta-lactamase inhibitor isolated from Spondias mombin” (J Nat Prod, 1994)
Converted amounts (≈) assume the structure as drawn. The source made the active and inactive calls. The rule behind the calls is not given here.

Tests used:
[1] = Inhibition of Escherichia coli K-12 beta-lactamase OXA1 assessed as inhibition of nitrocefin hydrolysis pre-incubated for 5 mins by microtiter plate assay
[2] = Inhibition of Escherichia coli K-12 beta-lactamase PSE-4 assessed as inhibition of nitrocefin hydrolysis preincubated for 5 mins by microtiter plate assay
Beta-lactamase TEM = Beta-lactamase TEM (Escherichia coli, UniProt P62593); assay: Inhibition of Escherichia coli JT4 beta-lactamase TEM1 assessed as inhibition of nitrocefin hydrolysis preincubated for 5 mins by microtiter plate assay
Outline: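 Inhibitor was pre-incubated with enzyme for 5 min at 37° before each determination. Enzyme classification follows Bush.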

Beta-lactamase [3] = biological target: Beta-lactamase (Pseudomonas aeruginosa (strain ATCC 15692 / PAO1 / 1C / PRS 101 / LMG12228), UniProt P24735); assay: Inhibition of Pseudomonas aeruginosa A beta-lactamase assessed as inhibition of nitrocefin hydrolysis preincubated for 5 mins by microtiter plate assay
Beta-lactamase [4] = biological target: Beta-lactamase (Enterobacter cloacae, UniProt P05364); assay: Inhibition of Enterobacter cloacae P99 beta-lactamase assessed as inhibition of nitrocefin hydrolysis pre-incubated for 5 mins by microtiter plate assay
Beta-lactamase [5] = biological target: T1, Beta-lactamase (Proteus mirabilis, UniProt P30897); assay: Inhibition of Proteus mirabilis C889 beta-lactamase assessed as inhibition of nitrocefin hydrolysis preincubated for 5 mins by microtiter plate assay
T1 sequence (P30897 whole entry): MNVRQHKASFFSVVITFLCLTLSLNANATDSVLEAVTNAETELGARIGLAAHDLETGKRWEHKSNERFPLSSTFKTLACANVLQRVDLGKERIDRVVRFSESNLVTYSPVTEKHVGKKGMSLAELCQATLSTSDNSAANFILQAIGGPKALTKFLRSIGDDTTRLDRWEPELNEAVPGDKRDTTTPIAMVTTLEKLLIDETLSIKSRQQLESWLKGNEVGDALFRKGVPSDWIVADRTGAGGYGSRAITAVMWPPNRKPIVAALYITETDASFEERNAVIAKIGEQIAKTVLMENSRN

[6] = biological target: Beta-lactamase (Staphylococcus aureus) (UniProt P00807); assay: Inhibition of Staphylococcus aureus Russell beta-lactamase assessed as inhibition of nitrocefin hydrolysis up to 567 ug/ml pre-incubated for 5 mins by microtiter plate assay
Outline: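 Inhibitor was pre-incubated with the enzyme for 5 min at 37°, then hydrolysis of 200 µM nitrocefin was read on a microtiter plate reader. Inhibitor was tested at concentrations up to 567 µg/ml.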

Pseudomonas aeruginosa = assay: Antimicrobial activity against Pseudomonas aeruginosa 1771P by microtiter method; assay type: functional
Outline: (§1)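 Broth microdilution MIC in Oxoid nutrient broth No. 2. Inoculum was a 1/500 dilution of an overnight broth culture, and plates were incubated overnight at 37°.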

Proteus mirabilis = assay: Antimicrobial activity against Proteus mirabilis C977 by microtiter method; assay type: functional; outline: as §1
Enterobacter cloacae = assay: Antimicrobial activity against Enterobacter cloacae N1 by microtiter method; assay type: functional; outline: as §1
Klebsiella pneumoniae = assay: Antimicrobial activity against Klebsiella pneumoniae A by microtiter method; assay type: functional; outline: as §1
Serratia marcescens = assay: Antimicrobial activity against Serratia marcescens US32 by microtiter method; assay type: functional; outline: as §1
Bacillus subtilis = assay: Antimicrobial activity against Bacillus subtilis ATCC 6633 by microtiter method; assay type: functional; outline: as §1
Staphylococcus aureus [7] = assay: Antimicrobial activity against Staphylococcus aureus Oxford by microtiter method; assay type: functional; outline: as §1
Staphylococcus aureus [8] = assay: Antimicrobial activity against Staphylococcus aureus Russell by microtiter method; assay type: functional; outline: as §1
Staphylococcus aureus [9] = assay: Antimicrobial activity against Staphylococcus aureus Smith by microtiter method; assay type: functional; outline: as §1
[10] = test system: Staphylococcus saprophyticus; assay: Antimicrobial activity against Staphylococcus saprophyticus Fl2 by microtiter method; assay type: functional; outline: as §1
[11] = test system: Staphylococcus epidermidis; assay: Antimicrobial activity against Staphylococcus epidermidis NCTC 11047 by microtiter method; assay type: functional; outline: as §1
Enterococcus faecalis = assay: Antimicrobial activity against Streptococcus faecalis 1 by microtiter method; assay type: functional; outline: as §1
Streptococcus pyogenes = assay: Antimicrobial activity against Streptococcus pyogenes CN 10 after overnight incubation by Todd Hewitt broth dilution method; assay type: functional
Outline: (§2)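 Broth microdilution MIC in Todd Hewitt broth. Inoculum was a 1/500 dilution of an overnight broth culture, and plates were incubated overnight at 37°.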

Streptococcus pneumoniae = assay: Antimicrobial activity against Streptococcus pneumoniae PU7 after overnight incubation by Todd Hewitt broth dilution method; assay type: functional; outline: as §2
Escherichia coli = assay: Antimicrobial activity against Escherichia coli NCTC-10418 by microtiter method; assay type: functional; outline: as §1

Sequence of Beta-lactamase (Enterobacter cloacae, UniProt P05364) (P05364 whole entry): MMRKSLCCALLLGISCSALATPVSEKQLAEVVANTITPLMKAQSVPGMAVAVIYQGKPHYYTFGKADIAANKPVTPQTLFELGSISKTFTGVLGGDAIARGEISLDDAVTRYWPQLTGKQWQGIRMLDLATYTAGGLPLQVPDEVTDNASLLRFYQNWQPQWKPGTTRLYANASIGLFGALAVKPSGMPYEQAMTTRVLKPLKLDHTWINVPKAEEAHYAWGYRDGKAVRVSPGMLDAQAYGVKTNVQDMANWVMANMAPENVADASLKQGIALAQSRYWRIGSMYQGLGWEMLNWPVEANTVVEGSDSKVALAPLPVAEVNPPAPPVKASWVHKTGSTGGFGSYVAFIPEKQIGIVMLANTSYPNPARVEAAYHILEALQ
Sequence of Beta-lactamase TEM (P62593 whole entry): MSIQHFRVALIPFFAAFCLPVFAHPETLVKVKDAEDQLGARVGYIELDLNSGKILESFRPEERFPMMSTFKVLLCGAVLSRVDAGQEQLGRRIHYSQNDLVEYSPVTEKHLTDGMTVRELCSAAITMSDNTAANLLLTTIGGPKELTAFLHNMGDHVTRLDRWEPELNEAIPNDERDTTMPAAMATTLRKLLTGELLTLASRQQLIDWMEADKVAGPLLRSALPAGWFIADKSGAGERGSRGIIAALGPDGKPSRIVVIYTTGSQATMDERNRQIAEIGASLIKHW
Sequence of Beta-lactamase (Pseudomonas aeruginosa (strain ATCC 15692 / PAO1 / 1C / PRS 101 / LMG12228), UniProt P24735) (P24735 whole entry): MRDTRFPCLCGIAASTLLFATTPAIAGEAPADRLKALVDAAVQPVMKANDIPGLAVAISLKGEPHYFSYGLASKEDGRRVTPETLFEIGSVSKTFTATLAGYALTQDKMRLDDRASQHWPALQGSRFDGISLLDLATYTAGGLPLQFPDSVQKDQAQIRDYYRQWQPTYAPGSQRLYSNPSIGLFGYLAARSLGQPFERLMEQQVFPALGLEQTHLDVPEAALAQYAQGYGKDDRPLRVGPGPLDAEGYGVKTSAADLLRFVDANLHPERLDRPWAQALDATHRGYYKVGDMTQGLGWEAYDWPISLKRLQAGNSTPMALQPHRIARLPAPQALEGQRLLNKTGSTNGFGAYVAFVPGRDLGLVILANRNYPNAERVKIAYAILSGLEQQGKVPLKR
Sequence of Beta-lactamase (Staphylococcus aureus) (P00807 whole entry): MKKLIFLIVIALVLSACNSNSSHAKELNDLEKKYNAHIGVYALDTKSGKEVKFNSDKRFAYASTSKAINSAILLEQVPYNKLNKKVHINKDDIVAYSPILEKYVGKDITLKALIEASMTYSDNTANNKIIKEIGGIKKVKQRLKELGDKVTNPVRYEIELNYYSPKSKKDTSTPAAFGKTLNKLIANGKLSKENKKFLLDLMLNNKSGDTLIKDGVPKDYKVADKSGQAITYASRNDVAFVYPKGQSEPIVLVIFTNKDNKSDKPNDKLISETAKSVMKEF

O=C(O)[C@H]1/C(=C/CO)O[C@@H]2CC(=O)N21 [CLAVULANIC ACID]
IC50 [1]: 0.35 µg/mL (≈ 1.76 µM)

CC/C=C\C/C=C\C/C=C\CCCCCCCc1cccc(O)c1C(=O)O
IC50 [2]: 10.1 µg/mL (≈ 27.3 µM)
IC50 [1]: 79.7 µg/mL (≈ 215 µM)
IC50 (Beta-lactamase TEM): 13.5 µM
IC50 (Beta-lactamase [3]): 109 µM
IC50 (Beta-lactamase [4]): 44.5 µM
IC50 (Beta-lactamase [5]): 300 µM
Activity [6]: inactive
MIC (Pseudomonas aeruginosa): > 256 µg/mL
MIC (Proteus mirabilis): > 256 µg/mL
MIC (Enterobacter cloacae): > 256 µg/mL
MIC (Klebsiella pneumoniae): > 256 µg/mL
MIC (Serratia marcescens): > 256 µg/mL
MIC (Bacillus subtilis): 4 µg/mL (≈ 10.8 µM)
MIC (Staphylococcus aureus [7]): 8 µg/mL (≈ 21.6 µM)
MIC (Staphylococcus aureus [8]): 32 µg/mL (≈ 86.4 µM)
MIC (Staphylococcus aureus [9]): 2 µg/mL (≈ 5.4 µM)
MIC [10]: 2 µg/mL (≈ 5.4 µM)
MIC [11]: 2 µg/mL (≈ 5.4 µM)
MIC (Enterococcus faecalis): 0.25 µg/mL (≈ 0.675 µM)
MIC (Streptococcus pyogenes): 2 µg/mL (≈ 5.4 µM)
MIC (Streptococcus pneumoniae): 2 µg/mL (≈ 5.4 µM)
MIC (Escherichia coli): > 256 µg/mL
